Data from ChEMBL document CHEMBL1146180, “Synthesis and evaluation of [18F] labeled pyrimidine nucleosides for positron emission tomography imaging of herpes simplex virus 1 thymidine kinase gene expression” (J Med Chem, 2006).

How the values were obtained:
[1] = tested on: RG2; test: Ratio of uptake in rat RG2TK+ cells to RG2 cells; assay type: ADME, cell-based
How it was run: (§1)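 Paired time-course uptake over 120 min in HSV1-tk transduced RG2TK+ and wild-type RG2 cells. Medium held 18F tracer (10 kBq/mL) with [3H]TdR (3.7 kBq/mL) and [14C]FIAU (0.37 kBq/mL) as references. 18F gamma-counted at once, 3H/14C by liquid scintillation 24-36 h later. Net accumulation rate, (mL medium/min)/g cells, taken from slope of (dpm/g cells)/(dpm/mL medium) vs time and normalized to TdR.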

[2] = tested on: RG2; test: Uptake in HSV1 thymidine kinase expressing rat RG2TK+ cells; assay type: ADME, cell-based; how it was run: as §1
[3] = tested on: RG2; test: Uptake in rat RG2 cells; assay type: ADME, cell-based; how it was run: as §1
[4] = Partition coefficient, log P at pH 7.4; assay type: physicochemical; details: octanol/water
How it was run: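 Octanol/PBS shake-flask: 20 µL radiolabeled tracer in saline added to 0.5 mL each 1-octanol and PBS (pH 6.4, 7.0, 7.4, 8.4); vortexed 1 min, centrifuged 5 min; 20 µL of each layer weighed and 18F gamma-counted (400-550 keV). log P = log10(counts per g octanol / counts per g water).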

Structure (SMILES) | Ratio [1] | Drug uptake [2] | Drug uptake [3] | logD [4]
O=c1[nH]c(=O)n([C@@H]2O[C@H](CO)[C@@H](O)[C@@H]2[18F])cc1C(F)(F)F | 13 | 51 µL/min/mg | 4 µL/min/mg | 0.03
O=c1[nH]c(=O)n([C@@H]2O[C@H](CO)[C@@H](O)[C@@H]2F)cc1CC[18F] | 550 | 290 µL/min/mg | 0.53 µL/min/mg | 
CCCc1cn([C@@H]2O[C@H](CO)[C@@H](O)[C@@H]2[18F])c(=O)[nH]c1=O |  | 14 µL/min/mg | -1 µL/min/mg | 0.5
Nc1nc(=O)c2ncn(CCC(CO)C[18F])c2[nH]1 (stereo not drawn) | 6.9 | 22 µL/min/mg | 3.2 µL/min/mg | 
Nc1nc(O)c2ncn(COC(CO)C[18F])c2n1 (stereo not drawn) | 19 | 7.7 µL/min/mg | 0.4 µL/min/mg | 

Continued, values first:

Ratio [1] | Drug uptake [2] | Drug uptake [3] | logD [4] | Structure (SMILES)
5.7 | 274 µL/min/mg | 48 µL/min/mg | -0.1 | O=c1[nH][14c](=O)n([C@@H]2O[C@H](CO)[C@@H](O)[C@@H]2F)cc1I
 | 35 µL/min/mg | -1 µL/min/mg | 1.02 | O=c1[nH]c(=O)n([C@@H]2O[C@H](CO)[C@@H](O)[C@@H]2[18F])cc1/C=C/Br
